Experimental data collected from several papers.
Lines come from different studies, so protocols differ.
Cell line: BT-549
Observed: cell growth or viability

Structure (SMILES) | test | setting | endpoint | value
Cl.Oc1cccc2c1[nH]c1c(C3=CC4(O)CC/C=C\CCCCN5CCC3C3(CC6/C=C\CCCCN6C43)C5)nccc12 (single isomer, unassigned; (+)) | neutral red | 48 h | IC50 | 1.05 µg/mL
COc1ccc(-c2ccc(-c3ccc(C(=N)N)nc3)s2)cc1 | SRB | – | GI50 | 1700 nM
CC(=O)O[C@@]12CO[C@@H]1C[C@H](O)[C@@]1(C)C(=O)[C@H](O)C3=C(C)[C@@H](OC(=O)[C@H](O)[C@@H](NC(=O)OC(C)(C)C)c4ccccc4)C[C@@](O)([C@@H](OC(=O)c4ccccc4)[C@H]21)C3(C)C | ATP luminescence | 72 h | IC50 | 1 nM
COc1cccc2c1C(=O)c1c(O)c3c(c(O)c1C2=O)C[C@@](O)(C(=O)CO)C[C@@H]3O[C@H]1C[C@H](N)[C@H](O)[C@H](C)O1 | neutral red | 48 h | IC50 | 1.05 µg/mL
COc1ccc(C(=O)/C=C/c2cccc(Cl)c2Cl)cc1S(N)(=O)=O | SRB | 48 h | GI50 | 4700 nM
COc1cccc(Oc2ccccc2NC(=O)CNC(=O)c2cccc3ccccc23)c1 | SRB | 48 h | GI50 | 295 nM
C#C[C@@]1(O)[C@@H](CO)O[C@@H](n2cc(Br)c3c(N)ncnc32)[C@@H]1O | SRB | – | GI50 | 147 nM
CC(=O)O[C@H]1C(=O)[C@@]2(C)[C@H]([C@H](OC(=O)c3ccccc3)[C@]3(O)C[C@H](OC(=O)[C@H](O)[C@@H](NC(=O)c4ccccc4)c4ccccc4)C(C)=C1C3(C)C)[C@]1(OC(C)=O)CO[C@@H]1C[C@@H]2O | ATP luminescence | 72 h | IC50 | 3.1 nM
COc1cc(-c2ccc(-c3ccc(C(=N)N)nc3)s2)cc(OC)c1OC | SRB | – | GI50 | 1670 nM
O=C1Nc2ccccc2C1=NNc1nnc2n1N=C(c1ccccc1)CS2 | SRB | 10 µM | inhibition | 28%
COc1ccc(C(=O)/C=C/c2cccc3ccccc23)cc1S(N)(=O)=O | SRB | 48 h | GI50 | 1800 nM
